Screening data as filed in PubChem BioAssay.
A selection: hits, their analogues and other compounds. The true share with any hit is near 4%.
UPR CHOP act: apoptotic UPR (CHOP) activation; CHO-CHOP luciferase reporter, luminescence; percent of tunicamycin response over DMSO baseline; activation, % at 10 µM; 330,000 tested, 0.34% active;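 active means at 10 µM dose, activation of 40% or more, normalized to positive control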;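 further: 100% = tunicamycin at 10 µg/mL and 0% = DMSO alone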
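System: CHO CHOP reporter cells. Amount: 500 cells per well. Buffer or medium: F12 medium, 10% FBS. Compound dosing: one dose, 10 µM in 0.5% DMSO. Incubation: 6 h compound exposure at 37 °C after overnight seeding. Technique: Steady-Glo luciferase luminescence. Benchmarks: tunicamycin and DMSO controls.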
Mdm2-MdmX inh: inhibitors of human Mdm2/MdmX interaction. O15151+Q00987. SaOS-2 split-luciferase Mdm2/MdmX complementation, luminescence. inhibition, % at 8 µM. 330,000 tested, 3% active;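 active means inhibition of at least 50% at 8 µM in the primary screen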
Target sequence (O15151 whole entry, looked up): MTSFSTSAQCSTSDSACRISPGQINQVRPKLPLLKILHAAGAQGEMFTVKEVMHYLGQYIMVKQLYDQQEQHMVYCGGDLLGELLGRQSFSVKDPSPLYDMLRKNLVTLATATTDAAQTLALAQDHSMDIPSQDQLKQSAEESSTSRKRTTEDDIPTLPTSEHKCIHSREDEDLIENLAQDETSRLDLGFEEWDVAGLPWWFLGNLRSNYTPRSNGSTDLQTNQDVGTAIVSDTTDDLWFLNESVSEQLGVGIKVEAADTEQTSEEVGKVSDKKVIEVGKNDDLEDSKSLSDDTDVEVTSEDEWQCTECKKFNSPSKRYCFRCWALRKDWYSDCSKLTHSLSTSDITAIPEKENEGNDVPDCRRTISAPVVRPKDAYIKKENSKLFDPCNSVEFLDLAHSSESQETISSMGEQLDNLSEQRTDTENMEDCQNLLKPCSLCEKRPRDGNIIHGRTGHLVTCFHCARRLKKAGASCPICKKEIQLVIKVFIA
Target sequence (Q00987 whole entry, looked up): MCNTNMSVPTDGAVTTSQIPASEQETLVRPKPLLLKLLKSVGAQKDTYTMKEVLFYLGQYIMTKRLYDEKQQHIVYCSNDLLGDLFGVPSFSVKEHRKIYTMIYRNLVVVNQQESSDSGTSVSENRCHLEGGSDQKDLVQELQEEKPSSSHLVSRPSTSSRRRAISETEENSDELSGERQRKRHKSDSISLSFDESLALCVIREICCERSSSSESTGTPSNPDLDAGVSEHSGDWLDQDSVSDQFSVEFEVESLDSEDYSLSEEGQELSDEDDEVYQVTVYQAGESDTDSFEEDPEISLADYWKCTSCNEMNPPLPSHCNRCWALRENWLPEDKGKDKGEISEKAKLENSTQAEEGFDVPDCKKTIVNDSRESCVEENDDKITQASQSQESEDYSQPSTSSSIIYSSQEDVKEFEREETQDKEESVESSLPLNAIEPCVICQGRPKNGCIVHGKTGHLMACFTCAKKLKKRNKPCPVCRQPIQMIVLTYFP
Granule exo inh: blocks lytic granule exocytosis | 360,000 tested, 0.66% active | inhibition, % at 10 µM | TALL-104 LAMP-1 surface exposure, flow cytometry; cells stimulated with thapsigargin and PMA | AID 651702;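 active means inhibition above about 55%, limit read from the data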
UPR XBP1 act: adaptive UPR (XBP1) activation; CHO-XBP1 luciferase reporter, IRE1-XBP1 UPR activation, luminescence; percent of tunicamycin response, DMSO as zero; activation, % at 20 µM; 330,000 tested, 0.33% active; AID 463104;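 active means versus positive control, 20 µM dose yields 30% or more activation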;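 further: 100% = tunicamycin at 10 µg/mL and 0% = DMSO only wells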
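assay system = CHO-XBP1 luciferase reporter cells | amount = 1000 cells/well | buffer or medium = F12 plus 10% FBS | compound dosing = single point, 20 µM final compound, 1% DMSO | incubation = 16-18 h cell attachment at 37 °C, then 6 h compound exposure | detection = Steady-Glo luminescence read | controls = tunicamycin 10 µg/mL and vehicle-only wells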
ABHD5 PLIN5 PPI: ABHD5-PLIN5 protein interaction inhibition; Q00G26+Q8WTS1; AID 602281; Split G. princeps luciferase complementation, luminescence, 4 h; inhibition, % at 4 µM; 360,000 tested, 0.78% active;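 active means inhibition above the mean inhibition across every tested compound plus 3 SD, cut at about 22% in these data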;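 further: 0% = DMSO only wells and the 100% control is not disclosed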
Mdm2 MdmX conf: confirmation of human Mdm2/MdmX interaction inhibitors; shares compounds with Mdm2-MdmX inh; Mdm2-MdmX binding, luminescent assay; inhibition, % at 8 µM; 10,000 tested, 55% active; AID 489028; in the data active means inhibition above about 40%
Full FLuc ctr: counter-screen for Mdm2/MdmX inhibitors: full-length luciferase; shares compounds with Mdm2-MdmX inh; SaOS-2 full-length luciferase counterscreen, luminescence; inhibition, % at 8 µM; 6,200 tested, 77% active; AID 504607;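 active means mean inhibition at 8 µM reaching about 37%, which flags the compound as non-specific, limit read from the data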;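 further: p53-null SaOS-2 cells with luciferase driven by a doxycycline-inducible promoter; compound on cells about two nights before reading with doxycycline added after day one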
* hit, by the source's call; / = no result given.

SMILES | UPR CHOP act | Mdm2-MdmX inh | Granule exo inh | UPR XBP1 act | ABHD5 PLIN5 PPI | Mdm2 MdmX conf | Full FLuc ctr
O=C(Nc1nc2ccccc2[nH]1)c1cccc([N+](=O)[O-])c1 | 5.5 | -53.2 | -0.1 | 4.8 | -1.8 | / | /
CCN1C(N(C)CCc2cccs2)=N[C@@H](c2ccccc2)C(C(=O)OC)=C1C | 0.5 | -7.1 | -0.9 | -0.4 | -3.0 | / | /
COc1cc([C@@H]2C[C@H]3CN(c4ccccc4)C(=O)[C@]34CCCN24)cc(OC)c1OC | 1.2 | -7.6 | -3.6 | -3.1 | 1.5 | / | /
O=C(OCn1ncc(Cl)c(Cl)c1=O)c1ccccc1Cl | / | / | 27.4 | / | 7.5 | / | /
O=C(CSc1nnnn1-c1ccccc1)Nc1ncc(Cc2cccc(Cl)c2Cl)s1 | 2.9 | 56.2* | 5.5 | -2.0 | -4.2 | 16.4 | /
CCCCCC(=O)Nc1nc(C)c(-c2csc(Nc3cc(OC)ccc3OC)n2)s1 | 2.7 | 39.5 | 12.0 | 5.7 | -16.2 | / | /
Cc1cccc(NC(=O)CSc2nc(C3CC3)nc3ccccc23)c1 | 3.3 | 41.6 | 3.5 | 1.3 | 4.8 | / | /
N=c1nc2n(cc1F)C1OC(CO)C(O)C1O2 (stereo not given) | / | / | -5.4 | / | -9.9 | / | /
COC(=O)c1ccc(NC(=O)c2ccccc2)o1 | 4.6 | -6.5 | -2.9 | -0.5 | -1.0 | / | /
O=C(COc1ccc(Br)cc1Cl)NC(=O)Nc1ccc2c(c1)OCCO2 | 0.6 | 52.8* | -2.5 | -0.8 | 3.5 | 5.5 | /
COc1ccc(CNCCC(c2ccc(OC)cc2)c2ccccc2OC)cc1 (stereo not given) | 2.3 | 19.5 | 55.1 | -2.8 | 12.6 | / | /
CCCCc1ccc(NC=C2C(=O)OC3(CCCCC3)OC2=O)cc1 | -0.8 | 14.1 | 1.3 | 0.7 | -5.1 | / | /
FC(F)(F)c1cnc(NNC(=S)Nc2ccccc2Cl)c(Cl)c1 | -0.7 | 86.3* | -2.0 | 2.0 | -6.1 | 22.5 | /
C#CCOCCOCCOCCNc1nc(N2CCN(C(=O)CCCCCCCCCCNC(=O)Cn3cc(C[C@@H](C)O)nn3)CC2)nc(N2CCN(C(=O)CCCCCCCCCCNC(=O)[C@@H]([C@H](C)CC)n3cc(CCCCCN)nn3)CC2)n1 | -2.2 | 97.8* | 0.3 | 1.2 | 54.9* | 77.0* | 27.2
CC(C)(C)NC(=O)C(c1ccccc1)n1c(=O)c(-c2ccccc2)nc2ccccc21 (stereo not given) | / | / | 3.1 | / | -4.7 | / | /
O=C(/C=C/Nc1ccc(S(=O)(=O)Nc2cnc3ccccc3n2)cc1)c1ccccc1 | -1.1 | 6.7 | 5.9 | 0.6 | 4.5 | / | /
COCCCNC(=S)N/N=C/c1ccc2ccccc2c1 | 1.7 | 15.7 | 11.6 | 3.0 | -2.0 | / | /
COc1ccc(C(=O)NCCNC(=O)c2ccccn2)cc1 | 0.7 | -12.1 | -12.2 | -3.1 | -7.4 | / | /
Cc1cccc(/C=N/NC(=O)c2c(-c3ccccc3)noc2C)c1O | -2.0 | 66.7* | -5.8 | -2.9 | -16.4 | 69.0* | 35.6
CCN(CC)CCOC(=O)c1ccc(NC(=O)c2cn(-c3ccccc3)nc2-c2cccs2)cc1 | 17.0 | 50.4* | 90.2* | 29.9 | 13.5 | 38.9 | 101.0*
C/C(=C/c1ccccc1)C(=O)N1CCN(c2ccccc2F)CC1 | 2.6 | 11.9 | -3.2 | -0.8 | -4.3 | / | /
COc1cccc(/C=C/c2ccc3cccc(O)c3n2)c1 | 15.6 | 62.4* | 7.5 | -1.8 | -0.5 | -143.3 | /
Cc1ccc(C(=O)N2CCCCC2)cc1NC1=C(Cl)C(=O)N(Cc2ccccc2)C1=O | 0.6 | 56.4* | -3.4 | -3.3 | -4.0 | 49.9* | 64.0*
O=C(NCCN1CCOCC1)c1cc(-c2cccs2)on1 | 1.1 | -28.4 | -2.2 | 5.6 | -0.2 | / | /
CCNc1ccc(Br)cc(C(=O)/C=C/c2ccc3c(c2)OCO3)c1=O | -0.4 | 23.5 | 9.2 | -1.0 | 19.2 | / | /
SMILES | UPR CHOP act | Mdm2-MdmX inh | Granule exo inh | UPR XBP1 act | ABHD5 PLIN5 PPI | Mdm2 MdmX conf | Full FLuc ctr
O=C(N/N=C/c1ccc[nH]1)c1ccc(COc2cccc3cccnc23)cc1 | -0.6 | 96.9* | -0.9 | 1.3 | -7.2 | 82.7* | 52.3*
Cc1ccc(S(=O)(=O)CCC(=O)Nc2nc(-c3ccccn3)cs2)cc1 | -0.2 | 66.7* | -0.7 | -0.7 | -7.6 | 29.4 | /
COc1cc2c(c(OC)c1OC)-c1ccc(OC)c(=O)cc1[C@@H](N(C)CC#CCO)CC2 | 2.1 | 51.0* | 27.1 | 6.0 | -8.9 | 52.8* | 117.5*
CCCCCc1cc(=O)oc2c(C(CCN3CCCC(C)C3)c3ccc(OC)cc3)c(OC)cc(OC)c12 (stereo not given) | 7.4 | 86.4* | 26.5 | 19.2 | 21.0 | 41.5* | 50.1*
COc1ccccc1-c1nnn(C/C(N)=N/O)n1 | -2.2 | 16.3 | 5.6 | -3.6 | -1.5 | / | /
Cc1nc(S/C(=C/c2ccc(-c3ccc(C(=O)O)cc3)o2)C(=O)O)n[nH]1 | -0.9 | -42.2 | -0.3 | -0.5 | 4.1 | / | /
Oc1ccccc1N=Cc1c(O)ccc2oc3c(c12)CCCC3 | -0.9 | 51.9* | 34.5 | -3.1 | -2.1 | 43.6* | 71.7*
Cc1ccc(NC(=O)CNC(=O)c2cccc(C)c2)nc1 | -0.2 | 75.7* | 3.1 | 0.1 | 5.6 | 47.9* | 61.5*
CC(C)(C)OC(=O)NCCCCCNC(=O)c1nc[nH]c1C(=O)NCc1ccc(CNC(=O)OC(C)(C)C)cc1 | -0.4 | 53.9* | 1.3 | -3.6 | 6.7 | 21.6 | /
CCCS(=O)(=O)c1c(S(=O)(=O)CCC)c2c(N)cccn2c1C(=O)c1ccc(Br)cc1 | 0.5 | 0.3 | -1.2 | 2.2 | 8.3 | / | /
c1cc2[nH]snc2c2nc(C3CC3)nc12 | -0.9 | 71.6* | 0.8 | 0.8 | -3.4 | 72.8* | 26.4
c1coc(CNc2nc(N3CCCCC3)nc3ccccc23)c1 | -6.2 | 51.6* | 27.1 | -1.1 | 3.4 | 3.8 | /
COc1ccc(/C=C2\COc3ccccc3C2=O)c(OC)c1 | 4.3 | 59.3* | -9.9 | 1.9 | 5.0 | 34.0 | 76.2*
CC[C@]12c3[nH]c4ccc(Cl)cc4c3CCN1C(=O)[C@@H](CC(=O)NC/C=C(\C)CCC=C(C)C)C[C@@H]2C(=O)N1CCN(C(=O)c2ccco2)CC1 | 11.9 | 66.3* | -5.6 | 18.4 | 3.1 | -10.6 | /
CCCCNC(=O)C1CC(=O)N(CCC(C)C)C1 (stereo not given) | -1.1 | 36.0 | -1.2 | 2.7 | 1.7 | / | /
COC(=O)c1cn(C(=O)c2ccc(C)cc2C)c2ccccc12 | 0.1 | 61.2* | 2.0 | -2.0 | 9.9 | 53.3* | 56.2*
